This passage reports Activity results from ChEMBL document CHEMBL1147533, “Highly diastereoselective inverse electron demand (IED) Diels-Alder reaction mediated by chiral salen-AlCl complex: the first, target-oriented synthesis of pyranoquinolines as potential antibacterial agents” (Bioorg Med Chem Lett, 2004).

Molecules are shown by their SMILES.

What all share (assay type): functional, organism-based
Experiment [1] concerns Vibrio parahaemolyticus. Put plainly: In vitro antibacterial activity against Vibrio parahaemolyticus at a concentration of 2 mg/mL; - indicates No activity. The essentials:
(§1)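 Five microlitres of compound stock (about 0.2 mg) combined with bacterial suspension in Tris-buffered saline (0.8 OD at 580 nm). Mixture incubated 14 h at 14 °C, then plated on TCBS agar (thiosulphate–citrate–bile salt–sucrose) to read bactericidal activity.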

In experiment [2] the test system is Pseudomonas sp. Put plainly: In vitro antibacterial activity against Pseudomonas species at a concentration of 2 mg/mL; - indicates No activity. The method, boiled down: as §1
Experiment [3] relates to Vibrio mimicus. As to the kind of experiment: In vitro antibacterial activity against Vibrio mimicus at a concentration of 2 mg/mL; - indicates No activity. The essentials:
as §1

The test system of experiment [4] is Vibrio vulnificus. Put plainly: In vitro antibacterial activity against Vibrio vulnificus at a concentration of 2 mg/mL; - indicates No activity. The essentials: as §1
Experiment [5] relates to Vibrio alginolyticus. Put plainly: In vitro antibacterial activity against Vibrio alginolyticus at a concentration of 2 mg/mL; - indicates No activity. The method, boiled down:
as §1

For experiment [6], the system named is Escherichia coli. As to the kind of experiment: In vitro antibacterial activity against Escherichia coli at a concentration of 2 mg/mL; - indicates No activity. The method, boiled down: as §1
Experiment [7] concerns Vibrio anguillarum. As to the kind of experiment: In vitro antibacterial activity against Vibrio anguillarum at a concentration of 2 mg/mL; - indicates No activity. The method, boiled down:
as §1

Experiment [8] concerns Vibrio fluvialis. Put plainly: In vitro antibacterial activity against Vibrio fluvialis at a concentration of 2 mg/mL; - indicates No activity. The essentials: as §1
Experiment [9] has as its system Escherichia coli. As to the kind of experiment: In vitro antibacterial activity against Escherichia coli in test 1; ++ indicates mild activity. The method, boiled down: as §1
For experiment [10], the system named is Vibrio fluvialis. As to the kind of experiment: In vitro antibacterial activity against Vibrio fluvialis in test 2; - indicates No activity. The method, boiled down: as §1
The subject of experiment [11] is Vibrio fluvialis. Put plainly: In vitro antibacterial activity against Vibrio fluvialis in test 1; - indicates No activity. The method, boiled down:
as §1

The subject of experiment [12] is Escherichia coli. As to the kind of experiment: In vitro antibacterial activity against Escherichia coli in test 2; ++ indicates mild activity. The method, boiled down: as §1
For experiment [13], the system named is Escherichia coli. Put plainly: n vitro antibacterial activity of (25:50%) of compounds against Escherichia coli at a concentration of 2 mg/mL; + indicates No activity. The essentials: as §1
The test system of experiment [14] is Pseudomonas sp. Put plainly: n vitro antibacterial activity of (25:50%) of compounds against Pseudomonas species at a concentration of 2 mg/mL; + indicates No activity. The method, boiled down: as §1
The subject of experiment [15] is Vibrio anguillarum. Put plainly: In vitro antibacterial activity of (50:50%) of compounds against Vibrio anguillarum at a concentration of 2 mg/mL; - indicates No activity. The method, boiled down: as §1
For experiment [16], the system named is Vibrio vulnificus. As to the kind of experiment: n vitro antibacterial activity of (25:50%) of compounds against Vibrio vulnificus at a concentration of 2 mg/mL; + indicates No activity. The method, boiled down:
as §1

The subject of experiment [17] is Vibrio vulnificus. As to the kind of experiment: In vitro antibacterial activity of (50:50%) of compounds against Vibrio vulnificus at a concentration of 2 mg/mL; - indicates No activity. The essentials: as §1
The subject of experiment [18] is Vibrio anguillarum. Put plainly: n vitro antibacterial activity of (25:50%) of compounds against Vibrio anguillarum at a concentration of 2 mg/mL; + indicates No activity. The method, boiled down:
as §1

Experiment [19] concerns Escherichia coli. Put plainly: In vitro antibacterial activity of (50:50%) of compounds against Escherichia coli at a concentration of 2 mg/mL; - indicates No activity. The essentials: as §1
Experiment [20] deals with Pseudomonas sp. Put plainly: In vitro antibacterial activity of (50:50%) of compounds against Pseudomonas species at a concentration of 2 mg/mL; - indicates No activity. The method, boiled down: as §1
For experiment [21], the system named is Vibrio mimicus. Put plainly: In vitro antibacterial activity of (50:50%) of compounds against Vibrio mimicus at a concentration of 2 mg/mL; - indicates No activity. The essentials: as §1
The test system of experiment [22] is Vibrio mimicus. As to the kind of experiment: n vitro antibacterial activity of (25:50%) of compounds against Vibrio mimicus at a concentration of 2 mg/mL; + indicates No activity. The method, boiled down:
as §1

Experiment [23] has as its system Vibrio fluvialis. Put plainly: n vitro antibacterial activity of (25:50%) of compounds against Vibrio fluvialis at a concentration of 2 mg/mL; + indicates No activity. The essentials: as §1
In experiment [24] the test system is Vibrio parahaemolyticus. As to the kind of experiment: In vitro antibacterial activity of (50:50%) of compounds against Vibrio parahaemolyticus at a concentration of 2 mg/mL; - indicates No activity. The essentials: as §1
The test system of experiment [25] is Vibrio alginolyticus. Put plainly: In vitro antibacterial activity of (50:50%) of compounds against Vibrio alginolyticus at a concentration of 2 mg/mL; - indicates No activity. The method, boiled down: as §1
The subject of experiment [26] is Vibrio fluvialis. Put plainly: In vitro antibacterial activity of (50:50%) of compounds against Vibrio fluvialis at a concentration of 2 mg/mL; - indicates No activity. The essentials: as §1
The test system of experiment [27] is Vibrio alginolyticus. As to the kind of experiment: n vitro antibacterial activity of (25:50%) of compounds against Vibrio alginolyticus at a concentration of 2 mg/mL; + indicates No activity. The essentials:
as §1

The test system of experiment [28] is Vibrio parahaemolyticus. Put plainly: n vitro antibacterial activity of (25:50%) of compounds against Vibrio parahaemolyticus at a concentration of 2 mg/mL; + indicates No activity. The method, boiled down:
as §1

In the case of `c1ccc([C@@H]2Nc3ccccc3[C@@H]3OCCC[C@H]23)cc1`, the Activity entry in [1], in [2], in experiment [3], in [4], in experiment [5] and in [6] was “Not toxic” in each case. The Activity result in experiment [7] and in experiment [8] was “Not toxic” each time.

For `c1ccc([C@H]2Nc3ccccc3[C@@H]3OCCC[C@H]23)cc1`, the Activity result in experiment [9] is “mild activity”; in experiment [10], “Not toxic”; in experiment [11] it was “Not toxic”; in experiment [12], “mild activity”.

In the case of `c1ccc([C@@H]2Nc3ccccc3[C@@H]3OCCC[C@H]23)cc1.c1ccc([C@H]2Nc3ccccc3[C@@H]3OCCC[C@H]23)cc1`, the Activity result in experiment [13] is “No activity”; in experiment [14], “No activity”; in [15] it was “Not toxic”; in experiment [16] it was “No activity”; in [17], “Not toxic”; in [18] it was “No activity”. Also, the Activity result in experiment [19] was “Not toxic”; in experiment [20], “Not toxic”; in [21], “Not toxic”; in [22] it was “No activity”; in experiment [23] it was “No activity”; in experiment [24] it was “Not toxic”. Besides, the Activity result was “Not toxic” in experiment [25], “Not toxic” in experiment [26], “No activity” in experiment [27] and “No activity” in experiment [28].
